Screening data: PubChem, Broad Institute
A selection: hits, their analogues and other compounds. The true share with any hit is near 3.5%.
Wnt bcat act – Wnt/beta-catenin pathway activators, primary screen, cell-based, plate reader, single point. activation, % at 9.35 µM. AID 743398, 2014. Wnt/beta-catenin reporter cell assay, activator. 1.2% of 300,000 active; in the data active = activation above about 30%, passing the limit was not always enough; inconclusive = no clear call, values can overlap the other calls;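 also: 0% = neutral control wells and 100% = positive control wells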
MITF TRPM1 HTS – activators of MITF-driven TRPM1 promoter reporter, primary screen, cell-based, SK-MEL-5, luciferase, single point; SK-MEL-5 TRPM1-promoter luciferase, 24 h; % of positive control, neutral wells = 0; activation, % at 12.5 µM; 0.75% of 300,000 active;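 active = mean activation of at least 80% with every replicate also reaching 80%; inconclusive = mean reaches 80% but some replicate falls short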;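 also: 0% = neutral control wells and 100% = parthenolide positive control wells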
HIV Env fusion – inhibitors of HIV-1 Env-driven cell-cell fusion, primary screen, HeLa-JRFL effector, CEM21 target cells, luciferase | inhibition, % at 12.3 µM | 1.1% of 360,000 active;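 active = mean replicate inhibition score of at least 50 and every replicate individually at or above 50; inconclusive = only one of the two criteria met; inactive = mean below 50 and not all replicates reaching 50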;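 also: 0% = plate neutral controls and 100% = maraviroc near 300 nM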
esBAF inh – Bmi1 luciferase reporter increase in mESCs, primary screen, esBAF inhibitor project, mouse ES cells, Bmi1 luciferase knock-in, single point; 2% of 350,000 active; reporter increase, % at 12.5 µM; AID 602393, 2012; 24 h; 100% = twice the neutral-well signal; in the data active = activation above about 40%; inconclusive = no clear call, values can overlap the other calls;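 also: 0% = median of the plate's neutral control wells and 100% = double that signal; a rise in the Bmi1 reporter signal indicates esBAF inhibition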
Cneo AK release – Cryptococcus neoformans cell lysis inducers, primary screen, AK release luminescence, single concentration. C. neoformans lysis, adenylate kinase release luminescence, 4 h; normalised: neutral wells 0, clomiphene wells 100. lysis activity, % at 15 µM. 0.2% of 360,000 active. AID 651654, 2012;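 active = mean lysis activity across replicates of at least 80%, whatever share of replicates individually reach that level; inactive = mean lysis activity below 80%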
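Assay system: C. neoformans cells. Amount: yeast cell density of 5 × 10^6 cells/mL. Technique: AK luminescence. Buffer or medium: YPD. Times: static 4 h at 37 °C with compound, 1 h detection. Dosing: single-point compound dose. Read-out: lysis from increased AK signal.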
ERAP1 inh – human ERAP1 aminopeptidase inhibitors, primary screen, biochemical, single point, plate reader | 0.15% of 340,000 active | recombinant ERAP1, Leu-AMC fluorescence, 60 min | Endoplasmic reticulum aminopeptidase 1 (Homo sapiens), Q9NZ08 | inhibition, % at 10.7 µM;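 active = mean replicate inhibition of at least 30%, or all replicates individually reaching that 30% level; inactive = mean below 30% and not every replicate reaching it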;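 also: 0% = neutral control wells and 100% = L-leucinethiol positive control wells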
Target sequence (Q9NZ08 whole entry, looked up): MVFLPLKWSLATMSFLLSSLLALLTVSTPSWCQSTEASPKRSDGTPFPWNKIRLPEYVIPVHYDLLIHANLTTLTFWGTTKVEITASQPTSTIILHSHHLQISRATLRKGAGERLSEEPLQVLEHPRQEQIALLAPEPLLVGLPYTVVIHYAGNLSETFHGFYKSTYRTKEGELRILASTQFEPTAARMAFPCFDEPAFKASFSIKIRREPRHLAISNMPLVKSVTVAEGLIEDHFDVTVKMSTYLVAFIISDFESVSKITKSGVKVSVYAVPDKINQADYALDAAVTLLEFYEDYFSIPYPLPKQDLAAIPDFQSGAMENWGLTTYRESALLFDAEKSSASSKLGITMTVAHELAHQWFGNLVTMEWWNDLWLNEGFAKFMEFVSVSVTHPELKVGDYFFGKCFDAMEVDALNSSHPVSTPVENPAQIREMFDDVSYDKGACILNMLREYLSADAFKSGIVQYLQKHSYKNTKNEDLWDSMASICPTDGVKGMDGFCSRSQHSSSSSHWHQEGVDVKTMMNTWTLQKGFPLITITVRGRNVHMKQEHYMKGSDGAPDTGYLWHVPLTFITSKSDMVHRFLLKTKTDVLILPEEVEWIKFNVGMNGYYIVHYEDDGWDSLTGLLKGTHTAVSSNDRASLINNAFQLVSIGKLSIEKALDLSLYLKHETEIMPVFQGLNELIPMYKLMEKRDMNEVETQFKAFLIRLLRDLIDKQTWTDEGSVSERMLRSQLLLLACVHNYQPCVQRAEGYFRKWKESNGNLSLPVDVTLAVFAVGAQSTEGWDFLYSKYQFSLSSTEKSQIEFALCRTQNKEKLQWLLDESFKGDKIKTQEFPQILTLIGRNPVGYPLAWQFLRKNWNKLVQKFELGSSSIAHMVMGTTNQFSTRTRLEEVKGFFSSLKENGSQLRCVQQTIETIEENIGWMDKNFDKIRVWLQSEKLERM
An asterisk follows results filed as active; ? = inconclusive; nt = no result given; ! = a repeat was not active; [ ] = remark or other dose.

SMILES	Wnt bcat act	MITF TRPM1 HTS	HIV Env fusion	esBAF inh	Cneo AK release	ERAP1 inh
Cc1ccc(OCCn2c(=S)[nH]c3ccccc32)c(C(C)C)c1	-1	-19	21	-3	97*	-1
C[C@H](CO)N1C[C@H](C)[C@@H](CN(C)Cc2ccc(-c3ccccc3)cc2)Oc2c(NC(=O)Nc3ccc4c(c3)OCO4)cccc2C1=O	15	-1	14[16.7 µM]	43*!	1	0
CCOC(=O)c1ccc(NC(=O)/C=C/c2cccs2)cc1	25	88*	-1	nt	nt	-2
COc1cccc2sc(=NC(=O)CS(=O)(=O)c3ccc(F)cc3)n(C)c12	-3	11	-4	nt	0	1
O=C([C@@H]1[C@@H](CO)[C@@H]2Cn3c(cccc3=O)[C@H]1N2Cc1cccc(Cl)c1)N1CCCCC1	nt	nt	nt	2	-4	1
O=C(Nc1cc2c(cc1Cl)OCCO2)c1ccco1	nt	nt	-47	36	2	nt
CCc1nc2oc3ccccc3c(=O)c2c(=O)n1-c1ccc(C)cc1	44*	nt	-76	nt	-1	4
COc1ccc(NC(=O)N(C)C[C@H]2Oc3cc(C#CCC(C)C)ccc3S(=O)(=O)N([C@@H](C)CO)C[C@H]2C)cc1	nt	nt	nt	-1	-1	1
CCCNC(=O)Nc1ccc2c(c1)C(=O)N(C)C[C@H](OC)[C@@H](C)CN[C@@H](C)CO2	nt	nt	-3[16.7 µM]	5	2	3
COc1ccc(-c2nn(C)c(=O)c3ccccc23)cc1NC(=O)Cn1nc(C)c2ccccc2c1=O	1	-15	76*	13	0	1
O=C(CCCSc1nnc(SCCCC(=O)c2ccc(F)cc2)s1)c1ccc(F)cc1	-1	-11	60*	9	-1	nt
O=[N+]([O-])c1cc(C(F)(F)F)ccc1NCCCCNS(=O)(=O)c1ccc2ccccc2c1	nt	-6	62*	5	14	nt
O=[N+]([O-])c1cc(Cl)ccc1-c1nc(-c2ccccc2)no1	51*	47	-160	nt	nt	nt
Cc1[nH]n(C(N)=S)c(=O)c1N=Nc1cc(C(F)(F)F)ccc1Cl	-3	2	-9	-5	-2	-1
C[C@@H]1CN([C@H](C)CO)C(=O)Cc2cc(NC(=O)CCC(F)(F)F)ccc2O[C@H]1CN(C)Cc1ccc(Oc2ccccc2)cc1	nt	nt	4[16.7 µM]	9	-1	nt
CCCNC(=O)[C@@H]1c2ccccc2C(=O)N(CC23CC4CC(CC(C4)C2)C3)[C@H]1c1ccc(CO)cc1	nt	nt	28[16.7 µM]	nt	1	-2
COc1cc(/C=N/NC(=O)c2ccncc2)ccc1OCC(=O)Nc1ccccc1	17	99*	-34	28	-3	3
Cc1nnc(SCc2ccc(F)cc2)s1	nt	51	nt	53*	3	nt
CC1=NN(c2ccccc2)C(=O)C1=Cc1ccccc1	1	nt	29	-5	0	-2
COc1cccc(-c2nnn(CC(C)=O)n2)c1	nt	82*	nt	nt	-2	nt
O=C(NCc1ccco1)c1cccc(F)c1	nt	2	-23	-1	0	nt
O=C(N[C@@H]1CC[C@H](CCNC(=O)C2CCOCC2)O[C@@H]1CO)c1ccncc1	nt	nt	5[16.7 µM]	0	-4	-1
C[C@@H](O)C#Cc1cnc2c(c1)C(=O)N([C@@H](C)CO)C[C@H](C)[C@@H](CN(C)Cc1cccc(F)c1)O2	nt	nt	-5[16.7 µM]	3	18	-3
C[C@@H]1CN([C@H](C)CO)C(=O)c2cc(/C=C/c3ccccc3)cnc2O[C@@H]1CN(C)C(=O)Cc1cccnc1	nt	nt	nt	-2	-3	1
COc1ccc(NC(=O)CSc2ncc(-c3ccc(F)cc3)n2Cc2ccco2)cc1	2	3	-84	-19	3	nt
Nc1ccc2nc(-c3cc(Cl)c(N)c(Cl)c3)[nH]c2c1	43*	51	-195	48*	-4	nt
Cc1noc(C)c1NC(=O)Nc1ccc2c(c1)CC(=O)N([C@@H](C)CO)C[C@@H](C)[C@@H](CN(C)S(=O)(=O)c1c(C)noc1C)O2	nt	nt	12[16.7 µM]	-2	0	-1
CO[C@H]1CC[C@H]2CCN(C)C(=O)C[C@H](c3ccccc3)CN(C)C(=O)c3cccc(C#N)c3OC[C@H]1O2	nt	nt	-8[16.7 µM]	3	49	2
